# From PubChem BioAssay
# NFkB transloc inh = blocks IL-1B driven NFkB nuclear translocation in HUVEC cells; HUVEC IL-1B NFkB p65 nuclear translocation imaging; inhibition, % at 2 µM; actives 0.43% (n = 94,000); AID 796;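 active means inhibition above about 30% together with a positive call from visual inspection of the well image, limit read from the data; inconclusive means inhibition above a set limit but visual check negative; inactive means inhibition not above a set limit, visual check negative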;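 further: nuclear over cytoplasmic p65 intensity ratio measured by imaging; 0% = IL-1B stimulated DMSO wells and 100% = unstimulated DMSO wells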
# HIV Rev-RRE inh = HIV Rev-RRE protein-RNA interaction inhibition | P05866 | Rev peptide-RRE RNA binding, FRET | inhibition, % at 8 µM | actives 0.79% (n = 97,000) | AID 704;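 active means inhibition above the screen-wide mean plus 3 SD, cut at about 35% in these data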;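 further: 0% = median DMSO wells and 100% = median Neomycin B control wells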
# Target sequence (P05866 whole entry, looked up): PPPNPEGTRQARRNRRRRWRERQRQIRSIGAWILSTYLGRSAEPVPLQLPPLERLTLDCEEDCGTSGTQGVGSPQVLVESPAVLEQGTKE
#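 Test system: Cy5-tagged RRE RNA duplex with fluorescein-tagged Rev peptide | Read-out: % inhibition of FRET ratio versus controls | Probe or stimulus: Labelled Rev peptide | Incubation: 5 min RNA-compound premix plus 15 min binding step, 25 °C | Technique: FRET fluorescence readout | Benchmarks: DMSO low control, neomycin B high control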
# IL1B NFkB pot = enhances IL-1B driven NFkB nuclear translocation; HUVEC IL-1B NFkB p65 nuclear translocation imaging; actives 0.3% (n = 94,000); activation, % at 2 µM;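 active means activation above 40%, about the mean plus 3 SD, also judged a hit on visual image review; inconclusive means activation above 40% but not a hit on visual review; inactive means activation not above 40% and no visual hit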;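 further: percent activation is computed from the nuclear over cytoplasmic p65 intensity ratio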
# Measles CPE = protection of cells from measles virus; actives 1.5% (n = 140,000); protection (pct of control), % at 4 µM; Measles virus-infected cells, CPE protection, absorbance; in the data active means protection mostly above about 24%, no sharp cut-off; inactive means mostly below about 26%
# HUVEC tox IL1B = HUVEC cytotoxicity counter-screen, IL-1B stimulated. HUVEC cell count loss, Hoechst imaging. cell count reduction, % at 2 µM. actives 0.41% (n = 94,000). AID 845;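 active means cell count reduction more than 3 SD above the screen-wide mean, cut at about 70% in these data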;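 further: normalized per plate to untreated control cells as the no-loss baseline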
# FAK blocker = inhibitors of human focal adhesion kinase | Q05397 | biochemical FAK kinase activity assay | inhibition, %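 (tested at 7 µM)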 | actives 0.84% (n = 97,000); in the data active means inhibition above about 19%;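 further: 0% = DMSO and 100% = reference compound high control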
# * hit, by the source's call; ? = inconclusive; nt = no result shown; [ ] = another dose, or the depositor's remark. Only some compounds are listed: those with a hit (about 3.3% of all), similar ones and a draw of the others.
SMILES,NFkB transloc inh,HIV Rev-RRE inh,IL1B NFkB pot,Measles CPE,HUVEC tox IL1B,FAK blocker
Cc1ccc(-n2cnnn2)c(S(=O)(=O)N2CCOCC2)c1,35*,2,-35,12,-67,1
O=C(c1ccc(Br)s1)N1CCN(C/C=C/c2ccccc2)CC1,-19,9,19,3,-25,1
O=C(COC(=O)c1ccccc1Cl)NC(=O)NCc1ccccc1,nt,nt,nt,68*,nt,nt
COc1cc2cc3c(N)c(C(=O)NCc4ccco4)sc3nc2cc1OC,-6,34,7,5,-18,4
CCOCc1cn(CC(=O)c2ccc([N+](=O)[O-])cc2)c(C)nc1=N,6,5,-6,3,-8,-1
COCC(=O)Nc1cccc(C(F)(F)F)c1,-36,0,36,37*,-17,-1
CCOC(=O)C[n+]1c(C)sc2ccc(OC)cc21,43*,2,-43,9,-21,-4
CCn1c(SCC(=O)Nc2nc3ccc(OC)cc3s2)nc2c1c(=O)n(C)c(=O)n2C,nt,nt,nt,27*,nt,nt
NC(=O)C[n+]1cccc2ccccc21,10,37*,-10,21,-2,2
CN1/C(=C\C(=O)c2ccco2)c2ccccc2CC1(C)C,34*,-4,-35,10,7,-5
CN1/C(=C\C=Nc2ccc3ccccc3c2)C(C)(C)c2ccccc21,-14,63*,13,5,-99,-2
CCCc1[nH]nc2c1C(c1cc(OC)cc(OC)c1)C(C#N)=C(N)O2 (stereo not given),8,7,-8,83*,-15,4
CC1=C(C(=O)Nc2ccccc2)C(c2ccncc2)C(C#N)=C(SCC(=O)NC2CC2)N1 (stereo not given),-13,3,13,34*,8,-2
O=C(O)c1cc(NCc2ccc3c(c2)OCO3)ccc1N1CCOCC1,54*,7,-54,39,-24,2
O=C(Oc1ccc(F)cc1C(=O)/C=C/c1cccs1)c1cccc([N+](=O)[O-])c1,31*,8,-31,10,60,8
COc1ccc(/C=C2/SC(=O)N(CCNC(=O)C3CCCN3C(=O)c3cccs3)C2=O)cc1 (stereo not given),nt,nt,nt,42*,nt,nt
CCOC(=O)c1c(NC(=O)CSc2nc3nc(C)cc(C)n3n2)sc(CC)c1C,nt,nt,nt,26,nt,nt
Cc1ccc(C(=O)N/C(=C/c2ccc(F)cc2)C(=O)NCc2ccncc2)cc1,nt,nt,nt,42,nt,nt
CCOC(=O)C1CCCN(S(=O)(=O)c2cccs2)C1 (stereo not given),-4,-2,4,29*,-16,-1
O=C(CSc1nc2ccccc2o1)Nc1ccc(N2CCOCC2)cc1,11,2,-11,3,23,4
COc1ccc(OC)c(N(CC(=O)NC2CC2)S(=O)(=O)c2ccc(C)cc2)c1,2,5,-2,10,-12,0
CC(=O)NC(Cc1ccccc1)C(=O)N1CCN(C(=O)c2ccco2)CC1 (stereo not given),-7,2,7,36*,0,1
COc1ccc2c(c1)c(C(=O)N/N=C/c1ccc(O)c(O)c1)c(C)n2C,nt,nt,nt,4,nt,nt
COc1ccc(NC(=O)C(c2cc3c(cc2[N+](=O)[O-])OCO3)N2CCN(C=O)CC2)cc1 (stereo not given),nt,nt,nt,23*,nt,nt
COc1ccc2cc(C(=O)Nc3ccc(Cl)cc3)sc(=O)c2c1OC,nt,nt,nt,12,nt,nt
SMILES,NFkB transloc inh,HIV Rev-RRE inh,IL1B NFkB pot,Measles CPE,HUVEC tox IL1B,FAK blocker
O=C(/C=C/c1cnc2ccccc2n1)NC12CC3CC(CC(C3)C1)C2,nt,nt,nt,22,nt,nt
O=C(N/N=C\C=C\c1ccc2c(c1)OCO2)C1COc2cc3ccccc3cc2O1 (stereo not given),-7,4,7,37*,-12,0
Cc1cc(=O)[nH]c(SCC(=O)Nc2ccc(C(=O)O)cc2)n1,-24,10,24,15,7,2
Cc1ccc(-c2nnc(-n3ncc(C#N)c3N)c3ccccc23)cc1C,nt,nt,nt,30,nt,nt
CCc1ccccc1NC(=O)CN(C)C(=O)CSc1nn(-c2ccc(F)cc2)c(=S)s1,nt,nt,nt,12,nt,nt
O=S(Cc1ccccc1)CC(O)(c1ccccc1)c1ccccc1 (stereo not given),-9,4,9,3,-52,6
O=c1/c(=C\c2cccnc2)sc2nc3ccccc3n12,11,12,-11,1,-13,1
COc1ccc(C(=O)NCC(=O)OCC(=O)c2cc(OC)c(OC)c(OC)c2)cc1OC,nt,nt,nt,44*,nt,nt
CC(C)OC(=O)c1cc2c(ccn2C)n1CC(=O)N(Cc1ccccc1)c1ccc(F)cc1,nt,nt,nt,56*,nt,nt
CN(C)c1ccc(NC(=O)CN2CCN(S(=O)(=O)c3cc(Cl)ccc3Cl)CC2)cc1,-18,3,18,12,6,0
Cn1nc(-c2ccc(C(=O)N3CCN(Cc4ccccc4)CC3)cc2)c2ccccc2c1=O,-13,8,13,9,-3,-2
O=C(Nc1ccccc1)c1cccc(C(F)(F)F)c1,nt,nt,nt,12,nt,nt
CCCn1c(SCC(=O)Nc2sc(C)c(C)c2C(=O)OCC)nc2c1c(=O)n(C)c(=O)n2C,9,11,-9,31*,-1,2
CC1(C2(O)CC(c3ccccc3)ON2)CCCCC1 (stereo not given),1,10,-1,29*,-16,1
CCCc1[nH]nc2c1C(c1ccc(OC(=O)N3CCOCC3)c(OC)c1)C(C#N)=C(N)O2 (stereo not given),22,0,-22,8,-91,0
Cn1c(=O)c2c(nc(NCCO)n2C)n(C)c1=O,1,4,-1,10,17,-1
CCOC(=O)C1=C(CSc2nc3c(cc2C#N)CN(C)CC3)OC(N)=C(C#N)C1c1ccc(Cl)cc1 (stereo not given),-3,58*,3,5,2,9
CC1CCN(C(=O)CSc2nnc(CNc3ccc(F)cc3)n2Cc2ccco2)CC1,32*,9,-32,3,84*,-3
C=CCOc1nc(-c2ccncc2)nc2ccccc12,-18,12,18,30*,-26,9
O=C(Cn1cnc2c(nnn2Cc2ccc(Cl)cc2)c1=O)NCC1CCCO1 (stereo not given),6,8,-5,48*,24,-2
O=c1c2ccccc2nnn1Cc1ccccn1,-5,7,5,63*,18,8
Cc1ccc(C2CC2C(=O)NNC(=S)Nc2cccc(Cl)c2)cc1 (stereo not given),6,-3,-6,14,71*,1
Cc1cccc(CSc2nnnn2-c2ccccc2)c1,-26,8,26,69*,-49,1
COc1ccc(-c2ccc(=O)n(Cc3cc(=O)n4ccccc4n3)n2)cc1,-17,1,17,32*,1,-4
CCOC(=O)N1CCC(N2C(=O)c3ccccc3C2Nc2ccc(C)cc2)CC1 (stereo not given),4,-1,-4,36*,-32,4
COC(=O)c1cc2ccsc2n1Cc1ccccc1F,nt,nt,nt,9,nt,nt
CN(C)/N=C/C=C1\CC/C(=C\c2ccc(Br)cc2)C1=O,-12,72*,12,10,0,1
Cc1cc(C)cc(OCC(=O)Nc2ccc(F)cc2)c1,4,8,-4,9,84*,4
